Experimental findings from ChEMBL document CHEMBL4673248, “Discovery and Characterization of BAY 1214784, an Orally Available Spiroindoline Derivative Acting as a Potent and Selective Antagonist of the Human Gonadotropin-Releasing Hormone Receptor as Proven in a First-In-Human Study in Postmenopausal Women” (J Med Chem, 2020) are described below.

The nature of series [1]: Maximum oral bioavailability in Han Wistar rat hepatocytes at 1 uM measured after 2 to 90 mins by LC-MS/MS analysis. The settings on record: time 2-90 min, read-out: Fmax. In kind it is ADME, Hepatocyte.
Series [2] can be described thus: Maximum oral bioavailability in cynomolgus monkey liver microsomes based well stirred liver model. It counts as ADME, Macaca fascicularis, Microsome. As to conditions: read-out: Fmax.
Series [3] can be described thus: Maximum oral bioavailability in rat liver microsomes based well stirred liver model at 1 uM measured after 2 to 60 mins in presence of NADP generating system by LC-MS/MS analysis. It counts as ADME, Microsome. The settings on record: time 2-60 min, read-out: Fmax.
Series [4] is described as follows: Clearance in rat liver microsomes at 1 uM measured upto 60 mins in presence of NADP generating system by LC-MS/MS analysis. It counts as ADME, Microsome. The settings on record: 1 h. (In general: Liver microsomes are a subcellular fraction often used to study metabolism.)
The target of series [5] is Mitogen-activated protein kinase 14 (Homo sapiens, UniProt Q16539). The series is described as follows: Inhibition of MAPK14 (unknown origin).
Sequence of Mitogen-activated protein kinase 14 (Q16539 whole entry): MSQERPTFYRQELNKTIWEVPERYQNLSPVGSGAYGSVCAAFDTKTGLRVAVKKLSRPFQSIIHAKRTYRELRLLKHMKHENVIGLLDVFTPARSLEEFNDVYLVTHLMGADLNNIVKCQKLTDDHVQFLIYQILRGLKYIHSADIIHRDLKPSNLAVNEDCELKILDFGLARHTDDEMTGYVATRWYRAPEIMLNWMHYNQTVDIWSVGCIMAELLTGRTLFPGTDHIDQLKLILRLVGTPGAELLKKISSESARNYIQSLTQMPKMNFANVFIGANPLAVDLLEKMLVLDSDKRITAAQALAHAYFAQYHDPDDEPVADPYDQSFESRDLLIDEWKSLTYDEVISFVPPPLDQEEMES
Series [6] can be described thus: Toxicity in postmenopausal woman at 5 to 450 mg, po administered as single dose using SMEDDS formulation. The settings on record: human, in vivo.
Series [7] is described as follows: Apparent permeability across basolateral to apical side in human Caco2 cells at 2 uM measured after 2 hrs by LC-MS/MS analysis. It counts as ADME, cell-based. As to conditions: Caco-2. In short, it runs like this:
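Caco-2 monolayers grown 15 d, integrity checked by TEER. Compound 2 µM added apical or basolateral in FCS-free HEPES carbonate buffer pH 7.2, incubated 2 h at 37 °C. Both compartments sampled before and after, analysed by LC-MS/MS after MeOH precipitation. Papp computed from receiver peak area, surface area and time. Efflux ratio taken as Papp B–A/Papp A–B.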

For the compound `O=C(NCc1ncc(C(F)(F)F)cc1Cl)c1ccc2c(c1)C1(CCS(=O)(=O)CC1)[C@H](C1CC1)N2S(=O)(=O)c1ccc(F)cc1` [BAY-784], the results for the Fh at 1 µM in series [1] and in series [3] were 82% and 91%, respectively. The Fh in series [2] was 81%. The CLH in series [4] was determined as 6.33 mL/min/kg. It took 10.7 µM to reach half-maximal inhibition in series [5] (IC50). Besides, in series [6], the Activity result was “Non-Toxic”. The Papp B→A – broadly, the apparent permeability from the basolateral to the apical side of a cell layer – at 2 h, 2 µM in series [7] stood at 12.9 ×10⁻⁶ cm/s.
